Test results reported in ChEMBL document CHEMBL4428027, “3-Hydroxypyrimidine-2,4-diones as Selective Active Site Inhibitors of HIV Reverse Transcriptase-Associated RNase H: Design, Synthesis, and Biochemical Evaluations” (J Med Chem, 2016).
One block for each compound: values may come before it. Active and inactive are the calls of the source. The rule behind the calls is not given here.

Columns and labels:
[1] = molecular target: T1, Human immunodeficiency virus type 1 reverse transcriptase (Human immunodeficiency virus 1, UniProt Q72547); experiment: Inhibition of polymerase activity of HIV1 reverse transcriptase using poly(rA)-oligo(dT)16 and [3H]-TTP incubated for 20 mins by liquid scintillation spectrometry
Procedure, shortened: (§1)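 Reaction mix: 10 µM [3H]-TTP, 40 nM poly(rA)-oligo(dT)16, 50 mM Tris-HCl pH 7.4 (37°C), 60 mM KCl, 5 mM MgCl2. Started with 10 nM RT; 20 min at 37°C. Quenched in ice-cold 10% TCA with 20 mM sodium pyrophosphate, then glass-fibre filtered and washed with TCA and ethanol. Label incorporation read by liquid scintillation.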

[2] = molecular target: T1, Human immunodeficiency virus type 1 reverse transcriptase; experiment: Inhibition of RNase H activity of full length recombinant HIV1 reverse transcriptase assessed as reduction in DNA 3'-end cleavage using HTS2 substrate
Procedure, shortened: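 Recombinant p66/p51 RT heterodimer. Fluorescent RNA/DNA duplex substrate HTS-2 reports DNA 3′-end-directed (polymerase-dependent) cleavage. IC50 is the mean of at least three independent experiments.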

[3] = system: Human immunodeficiency virus 1; experiment: Antiviral activity against HIV1 infected in human HeLa P4/R5 cells assessed as reduction in viral growth pre-incubated with cells for 16 hrs followed by additional 48 hrs incubation by fluorescence-based beta-galactosidase detection assay; assay type: functional, organism-based
Procedure, shortened: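 P4R5 HeLa indicator cells (CD4, CXCR4, CCR5; HIV LTR-driven β-galactosidase reporter), 5×10^3 cells/well in DMEM/10% FBS with puromycin 0.5 µg/ml. Drug added 16 h before HIV exposure, then 48 h further incubation. Infection read by fluorescence-based β-galactosidase detection.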

[4] = molecular target: T1, Human immunodeficiency virus type 1 reverse transcriptase; experiment: Inhibition of RNase H activity of full length recombinant HIV1 reverse transcriptase assessed as reduction in nonspecific internal cleavage using HTS1 substrate
Procedure, shortened: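 Recombinant p66/p51 RT heterodimer. Fluorescent RNA/DNA duplex substrate HTS-1 measures internal cleavage. IC50 is the mean of at least three independent experiments.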

[5] = molecular target: T1, Human immunodeficiency virus type 1 reverse transcriptase; experiment: Inhibition of re-constituted HIV1 reverse transcriptase RNase H domain fragment
Procedure, shortened: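 Secondary check using a catalytically active, isolated HIV RNase H domain fragment (reconstituted) with duplex substrate HTS-1.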

[6] = Toxicity against human HeLa P4/R5 cells; assay type: cell-based
[7] = molecular target: Human immunodeficiency virus type 1 integrase (Human immunodeficiency virus 1, UniProt Q7ZJM1); experiment: Inhibition of HIV integrase pre-incubated for 10 mins before addition of oligo-5'-biotin ATGTGGAAAATCTCTAGCA annealed with ACTGCTAGAGATTTTCCACAT 3'-Cy5) substrate
Chain of Human immunodeficiency virus type 1 integrase (Q7ZJM1 whole entry): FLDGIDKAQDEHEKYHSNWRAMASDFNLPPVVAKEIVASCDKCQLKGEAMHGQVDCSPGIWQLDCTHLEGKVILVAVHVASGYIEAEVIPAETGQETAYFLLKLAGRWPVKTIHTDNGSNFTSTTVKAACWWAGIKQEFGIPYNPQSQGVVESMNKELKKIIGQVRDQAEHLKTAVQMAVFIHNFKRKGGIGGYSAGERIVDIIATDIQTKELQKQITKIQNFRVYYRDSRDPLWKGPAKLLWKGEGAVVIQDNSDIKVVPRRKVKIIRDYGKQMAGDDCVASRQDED

[8] = molecular target: T1, Human immunodeficiency virus type 1 reverse transcriptase; experiment: Inhibition of RNase H activity of full length recombinant HIV1 reverse transcriptase assessed as reduction in RNA 5'-end directed cleavage using HTS3 substrate
[9] = molecular target: Human immunodeficiency virus type 1 reverse transcriptase (Human immunodeficiency virus 1) (UniProt Q72547); experiment: Inhibition of HIV1 polymerase activity of reverse transcriptase using poly(rA)-oligo(dT)16 and [3H]-TTP up to 25 uM incubated for 20 mins by liquid scintillation spectrometry; procedure, shortened: as §1
[10] = molecular target: Human immunodeficiency virus type 1 reverse transcriptase (Human immunodeficiency virus 1) (UniProt Q72547); experiment: Inhibition of RNase H activity of full length recombinant HIV1 reverse transcriptase assessed as reduction in RNA 5'-end directed cleavage up to 25 uM using HTS3 substrate
[11] = molecular target: Human immunodeficiency virus type 1 reverse transcriptase (Human immunodeficiency virus 1) (UniProt Q72547); experiment: Inhibition of re-constituted HIV1 reverse transcriptase RNase H domain fragment up to 25 uM
Procedure, shortened: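 Secondary check using a catalytically active, isolated HIV RNase H domain fragment (reconstituted) with duplex substrate HTS-1. […] Upper test concentration 25 µM.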

[12] = molecular target: Human immunodeficiency virus type 1 reverse transcriptase (Human immunodeficiency virus 1) (UniProt Q72547); conditions: up to 25 µM
[13] = molecular target: Human immunodeficiency virus type 1 reverse transcriptase (Human immunodeficiency virus 1) (UniProt Q72547); experiment: Inhibition of RNase H activity of full length recombinant HIV1 reverse transcriptase assessed as reduction in nonspecific internal cleavage up to 25 uM using HTS1 substrate

Compound: O=c1cc(Nc2cccc(-c3ccc(F)cc3)c2)[nH]c(=O)n1O
IC50 ([1]; read-out: IC50): 6.6 µM
IC50 ([2]; read-out: IC50): 0.3 µM
Activity [3]: inactive
IC50 ([4]; read-out: IC50): 0.2 µM
IC50 ([5]; read-out: IC50): 0.15 µM
CC50 [6]: > 25 µM
IC50 [7]: > 100 µM
IC50 ([8]; read-out: IC50): 0.3 µM

Compound: COc1cccc(-c2ccc(Nc3cc(=O)n(O)c(=O)[nH]3)cc2)c1
Activity [3]: inactive
CC50 [6]: > 25 µM

Compound: COc1ccc(-c2ccccc2Oc2cc(=O)n(O)c(=O)n2C)cc1
IC50 [1]: Not Active
IC50 [2]: Not Active
IC50 ([4]; read-out: IC50): 2.3 µM
IC50 ([5]; read-out: IC50): 6.4 µM
CC50 [6]: 6 µM
IC50 [7]: 1 µM
IC50 ([8]; read-out: IC50): 22 µM

Compound: Cn1c(Nc2ccc(-c3cccc(C#N)c3)cc2)cc(=O)n(O)c1=O
IC50 [1]: Not Active
IC50 ([2]; read-out: IC50): 3.7 µM
IC50 ([4]; read-out: IC50): 1.2 µM
IC50 ([5]; read-out: IC50): 0.9 µM
CC50 [6]: 25 µM
IC50 [7]: 30 µM
IC50 ([8]; read-out: IC50): 3.3 µM

Compound: COc1cccc(-c2ccc(Oc3cc(=O)n(O)c(=O)n3C)cc2)c1
IC50 [1]: Not Active
IC50 ([2]; read-out: IC50): 16 µM
IC50 ([4]; read-out: IC50): 2 µM
IC50 ([5]; read-out: IC50): 5.1 µM
CC50 [6]: 6 µM
IC50 ([8]; read-out: IC50): 16 µM
inhibition [9]: inactive

Compound: Cc1ccc(-c2cccc(Nc3cc(=O)n(O)c(=O)[nH]3)c2)cc1
IC50 ([1]; read-out: IC50): 3.1 µM
IC50 ([2]; read-out: IC50): 0.45 µM
IC50 ([4]; read-out: IC50): 0.38 µM
IC50 [7]: 44 µM
IC50 ([8]; read-out: IC50): 0.44 µM

IC50 [1]: Not Active
IC50 [2]: Not Active
inhibition [10]: inactive
inhibition [11]: inactive
IC50 [4]: Not Active
IC50 [5]: Not Active
inhibition [12]: inactive
inhibition [13]: inactive
IC50 [8]: Not Active
inhibition [9]: inactive
Compound: Cn1c(Nc2cccc(C3CCOC3)c2)cc(=O)n(O)c1=O (centres undefined)
CC50 [6]: > 25 µM

Compound: COc1cccc(OC)c1-c1cccc(Nc2cc(=O)n(O)c(=O)[nH]2)c1
IC50 ([1]; read-out: IC50): 1.7 µM
IC50 ([2]; read-out: IC50): 0.7 µM
IC50 ([4]; read-out: IC50): 0.51 µM
IC50 [7]: 1.3 µM
IC50 ([8]; read-out: IC50): 0.47 µM

Compound: Cn1c(Oc2cccc(-c3cccc(O)c3)c2)cc(=O)n(O)c1=O
IC50 [1]: Not Active
IC50 ([2]; read-out: IC50): 12 µM
IC50 ([4]; read-out: IC50): 0.9 µM
IC50 [7]: 7.1 µM
IC50 ([8]; read-out: IC50): 4.3 µM

Compound: COc1ccc(-c2cccc(Nc3cc(=O)n(O)c(=O)[nH]3)c2)cc1
IC50 ([1]; read-out: IC50): 6.3 µM
IC50 ([2]; read-out: IC50): 0.3 µM
Activity [3]: inactive
IC50 ([4]; read-out: IC50): 0.2 µM
IC50 ([5]; read-out: IC50): 0.1 µM
CC50 [6]: > 25 µM
IC50 [7]: > 100 µM
IC50 ([8]; read-out: IC50): 0.4 µM

Compound: COc1ccc(-c2ccc(Nc3cc(=O)n(O)c(=O)n3C)cc2)cc1
IC50 [1]: Not Active
IC50 ([2]; read-out: IC50): 6.6 µM
IC50 ([5]; read-out: IC50): 0.9 µM
CC50 [6]: 5 µM
IC50 [7]: 4.4 µM
IC50 ([8]; read-out: IC50): 5 µM

Compound: Cc1ccc(-c2ccc(Nc3cc(=O)n(O)c(=O)[nH]3)cc2)cc1
IC50 ([1]; read-out: IC50): 5.7 µM
IC50 ([2]; read-out: IC50): 0.7 µM
Activity [3]: inactive
IC50 ([4]; read-out: IC50): 0.4 µM
IC50 ([5]; read-out: IC50): 0.4 µM
CC50 [6]: > 25 µM
IC50 [7]: 93 µM
IC50 ([8]; read-out: IC50): 0.5 µM

Compound: Cn1c(Oc2ccccc2-c2ccccc2)cc(=O)n(O)c1=O
IC50 [1]: Not Active
IC50 [2]: Not Active
inhibition [10]: inactive
inhibition [12]: inactive
IC50 [8]: Not Active
inhibition [9]: inactive

Compound: COc1cccc(-c2cccc(Nc3cc(=O)n(O)c(=O)n3C)c2)c1
IC50 [1]: Not Active
IC50 ([2]; read-out: IC50): 3.5 µM
IC50 ([4]; read-out: IC50): 0.6 µM
IC50 ([5]; read-out: IC50): 1.7 µM
CC50 [6]: 10 µM
IC50 [7]: 4.6 µM
IC50 ([8]; read-out: IC50): 4.3 µM

Compound: COc1ccc(-c2cccc(Nc3cc(=O)n(O)c(=O)[nH]3)c2)c(OC)c1
IC50 ([1]; read-out: IC50): 3.2 µM
IC50 ([2]; read-out: IC50): 0.54 µM
IC50 ([4]; read-out: IC50): 0.31 µM
IC50 [7]: 1.2 µM
IC50 ([8]; read-out: IC50): 2.4 µM

Compound: Cn1c(Nc2cccc(-c3ccccc3)c2)cc(=O)n(O)c1=O
IC50 [1]: Not Active
IC50 ([2]; read-out: IC50): 3.5 µM
IC50 ([4]; read-out: IC50): 0.85 µM
IC50 [7]: 2.2 µM
IC50 ([8]; read-out: IC50): 3.4 µM

Compound: Cn1c(Oc2ccc(-c3ccc(O)cc3)cc2)cc(=O)n(O)c1=O
IC50 [1]: Not Active
IC50 ([2]; read-out: IC50): 15 µM
IC50 ([4]; read-out: IC50): 2.2 µM
IC50 [7]: 12 µM
IC50 ([8]; read-out: IC50): 11 µM

Compound: Cn1c(Nc2cccc(-c3cccc(C#N)c3)c2)cc(=O)n(O)c1=O
IC50 ([1]; read-out: IC50): 5 µM
IC50 ([2]; read-out: IC50): 3.2 µM
IC50 ([4]; read-out: IC50): 1.1 µM
IC50 ([5]; read-out: IC50): 1 µM
CC50 [6]: > 25 µM
IC50 [7]: 7.1 µM
IC50 ([8]; read-out: IC50): 4.1 µM

Compound: COc1cc(OC)cc(-c2ccc(Nc3cc(=O)n(O)c(=O)[nH]3)cc2)c1
IC50 ([1]; read-out: IC50): 0.34 µM
IC50 ([2]; read-out: IC50): 0.32 µM
IC50 ([4]; read-out: IC50): 0.19 µM
IC50 [7]: 35 µM
IC50 ([8]; read-out: IC50): 0.25 µM

Compound: Cc1noc(C)c1-c1ccc(Nc2cc(=O)n(O)c(=O)n2C)cc1
IC50 [1]: Not Active
IC50 ([2]; read-out: IC50): 4.4 µM
IC50 ([4]; read-out: IC50): 1.6 µM
IC50 [7]: 25 µM
IC50 ([8]; read-out: IC50): 3.8 µM
